{"source": "ChEMBL document CHEMBL1142076", "about": "“Expression of immunomodulatory genes in human monocytes induced by voriconazole in the presence of Aspergillus fumigatus” (2007)", "key": {"THP-1 [1]": {"test_system": "THP-1", "assay": "Effect on TGFB1 gene expression in THP1 cells treated with Aspergillus fumigatus hyphae after 6 hrs by cDNA array hybridization", "assay_type": "functional, Homo sapiens", "outline": "(§1)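 THP-1 cells primed with 10 ng/ml PMA for 6 h, rested 22 h, then exposed 6 h at 37°C to sonicated, nonviable AF 4215 hyphal fragments (E:T 10:1) with or without 0.1 μg/ml VRC. Total RNA (4 μg) reverse-transcribed to biotin-labelled cDNA and hybridised to a 96-gene inflammatory cytokine/receptor nylon array. Chemiluminescent read-out normalised to GAPDH; fold change against untreated cells; >2.5-fold counted significant; three independent arrays.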"}, "THP-1 [2]": {"test_system": "THP-1", "assay": "Effect on IL16 gene expression in THP1 cells treated with Aspergillus fumigatus hyphae after 6 hrs by cDNA array hybridization", "assay_type": "functional, Homo sapiens", "outline": "as §1"}, "THP-1 [3]": {"test_system": "THP-1", "assay": "Effect on IL11 gene expression in THP1 cells treated with Aspergillus fumigatus hyphae after 6 hrs by cDNA array hybridization", "assay_type": "functional, Homo sapiens", "outline": "as §1"}, "THP-1 [4]": {"test_system": "THP-1", "assay": "Effect on CCL4 gene expression in THP1 cells treated with Aspergillus fumigatus hyphae after 6 hrs by cDNA array hybridization relative to control", "assay_type": "functional, Homo sapiens", "outline": "as §1"}, "THP-1 [5]": {"test_system": "THP-1", "assay": "Effect on CXCL6 gene expression in THP1 cells treated with Aspergillus fumigatus hyphae after 6 hrs by cDNA array hybridization relative to control", "assay_type": "functional, Homo sapiens", "outline": "as §1"}, "THP-1 [6]": {"test_system": "THP-1", "assay": "Effect on CCL15 gene expression in THP1 cells treated with Aspergillus fumigatus hyphae after 6 hrs by cDNA array hybridization relative to control", "assay_type": "functional, Homo sapiens", "outline": "as §1"}, "THP-1 [7]": {"test_system": "THP-1", "assay": "Effect on CCL3 gene expression in THP1 cells treated with Aspergillus fumigatus hyphae after 6 hrs by cDNA array hybridization relative to control", "assay_type": "functional, Homo sapiens", "outline": "as §1"}, "THP-1 [8]": {"test_system": "THP-1", "assay": "Effect on TNFA gene expression in THP1 cells treated with Aspergillus fumigatus hyphae after 6 hrs by cDNA array hybridization", "assay_type": "functional, Homo sapiens", "outline": "as §1"}, "Aspergillus fumigatus [9]": {"test_system": "Aspergillus fumigatus", "assay": "Antifungal activity against Aspergillus fumigatus hyphae incubated with THP1 cells assessed as hyphal damage at 0.1 ug/ml after 6 hrs by XTT assay", "assay_type": "functional, THP-1", "outline": "(§2)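 A. fumigatus AF 4215 hyphae grown 16 h at 37°C in yeast nitrogen base with 2% glucose, then medium changed to RPMI 1640 + 10% heat-inactivated FCS. PMA-induced THP-1 cells added at E:T 10:1, VRC at 0.1 μg/ml, or both, 6 h at 37°C, 5% CO2. THP-1 lysed with water. XTT 0.25 mg/ml plus coenzyme Q0 40 μg/ml, 1 h. OD 450/690 nm; damage = (1 − X/C)×100 against hyphae-only wells; duplicates.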"}, "THP-1 [10]": {"test_system": "THP-1", "assay": "Effect on CCL2 gene expression in THP1 cells treated with Aspergillus fumigatus hyphae after 6 hrs by cDNA array hybridization relative to control", "assay_type": "functional, Homo sapiens", "outline": "as §1"}, "THP-1 [11]": {"test_system": "THP-1", "assay": "Effect on CCL5 gene expression in THP1 cells treated with Aspergillus fumigatus hyphae after 6 hrs by cDNA array hybridization relative to control", "assay_type": "functional, Homo sapiens", "outline": "as §1"}, "THP-1 [12]": {"test_system": "THP-1", "assay": "Effect on IL1R1 gene expression in THP1 cells treated with Aspergillus fumigatus hyphae after 6 hrs by cDNA array hybridization", "assay_type": "functional, Homo sapiens", "outline": "as §1"}, "THP-1 [13]": {"test_system": "THP-1", "assay": "Decrease in MCP1 production in THP1 cells stimulated with Aspergillus fumigatus hyphae at 0.1 ug/ml after 6 hrs", "assay_type": "functional, cell-based", "settings": "Homo sapiens", "outline": "(§3)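 PMA-primed THP-1 cells (1 × 10^6/ml) incubated 6 h at 37°C with hyphal fragments (E:T 10:1) with or without 0.1 μg/ml VRC. Supernatant IL-1β, TNF-α, IL-12, MCP-1 and MIP-1β measured by sandwich ELISA in duplicate at 450/540 nm. Five independent experiments, means ± SEM; ANOVA with Dunnett's test against untreated cells.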"}, "THP-1 [14]": {"test_system": "THP-1", "assay": "Effect on TNFA gene expression in THP1 cells treated with Aspergillus fumigatus hyphae by RT-PCR", "assay_type": "functional, Homo sapiens", "outline": "(§4)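 THP-1 cells PMA-primed and exposed to hyphal fragments (E:T 10:1) with or without 0.1 μg/ml VRC. One-step RT-PCR on 0.5 μg total RNA with M-MuLV: 48°C 30 min, then 30 cycles of 94°C 15 s, 53°C 30 s, 72°C 1 min. Products run on 1.5% agarose and quantified by densitometry after normalisation to an internal control; three independent experiments.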"}, "THP-1 [15]": {"test_system": "THP-1", "assay": "Effect on IFN-gamma gene expression in THP1 cells treated with Aspergillus fumigatus hyphae after 6 hrs by cDNA array hybridization", "assay_type": "functional, Homo sapiens", "outline": "as §1"}, "THP-1 [16]": {"test_system": "THP-1", "assay": "Effect on CCL21 gene expression in THP1 cells treated with Aspergillus fumigatus hyphae after 6 hrs by cDNA array hybridization relative to control", "assay_type": "functional, Homo sapiens", "outline": "as §1"}, "CCL16 (Homo sapiens)": {"test_system": "CCL16 (Homo sapiens)", "assay": "Effect on CCL16 gene expression in THP1 cells treated with Aspergillus fumigatus hyphae after 6 hrs by cDNA array hybridization relative to control"}, "Aspergillus fumigatus [17]": {"test_system": "Aspergillus fumigatus", "assay": "Antifungal activity against Aspergillus fumigatus hyphae assessed as hyphal damage at 0.1 ug/ml after 6 hrs by XTT assay", "assay_type": "functional", "outline": "as §2"}, "THP-1 [18]": {"test_system": "THP-1", "assay": "Increase in TNFalpha production in THP1 cells stimulated with Aspergillus fumigatus hyphae at 0.1 ug/ml after 6 hrs", "assay_type": "functional, cell-based", "settings": "Homo sapiens", "outline": "as §3"}, "THP-1 [19]": {"test_system": "THP-1", "assay": "Effect on CCL2 gene expression in THP1 cells treated with Aspergillus fumigatus hyphae by RT-PCR", "assay_type": "functional, Homo sapiens", "outline": "as §4"}, "THP-1 [20]": {"test_system": "THP-1", "assay": "Effect on CXCL13 gene expression in THP1 cells treated with Aspergillus fumigatus hyphae after 6 hrs by cDNA array hybridization relative to control", "assay_type": "functional, Homo sapiens", "outline": "as §1"}, "THP-1 [21]": {"test_system": "THP-1", "assay": "Effect on CCL4 gene expression in THP1 cells treated with Aspergillus fumigatus hyphae by RT-PCR", "assay_type": "functional, Homo sapiens", "outline": "as §4"}, "THP-1 [22]": {"test_system": "THP-1", "assay": "Increase in IL1-beta production in THP1 cells stimulated with Aspergillus fumigatus hyphae at 0.1 ug/ml after 6 hrs", "assay_type": "functional, cell-based", "settings": "Homo sapiens", "outline": "as §3"}, "THP-1 [23]": {"test_system": "THP-1", "assay": "Decrease in MIP1-beta production in THP1 cells stimulated with Aspergillus fumigatus hyphae at 0.1 ug/ml after 6 hrs", "assay_type": "functional, cell-based", "settings": "Homo sapiens", "outline": "as §3"}, "THP-1 [24]": {"test_system": "THP-1", "assay": "Effect on IL12B gene expression in THP1 cells treated with Aspergillus fumigatus hyphae after 6 hrs by cDNA array hybridization", "assay_type": "functional, Homo sapiens", "outline": "as §1"}, "THP-1 [25]": {"test_system": "THP-1", "assay": "Effect on CCL20 gene expression in THP1 cells treated with Aspergillus fumigatus hyphae after 6 hrs by cDNA array hybridization relative to control", "assay_type": "functional, Homo sapiens", "outline": "as §1"}, "THP-1 [26]": {"test_system": "THP-1", "assay": "Effect on CCL11 gene expression in THP1 cells treated with Aspergillus fumigatus hyphae after 6 hrs by cDNA array hybridization relative to control", "assay_type": "functional, Homo sapiens", "outline": "as §1"}, "THP-1 [27]": {"test_system": "THP-1", "assay": "Effect on CCL7 gene expression in THP1 cells treated with Aspergillus fumigatus hyphae after 6 hrs by cDNA array hybridization relative to control", "assay_type": "functional, Homo sapiens", "outline": "as §1"}, "THP-1 [28]": {"test_system": "THP-1", "assay": "Effect on IL12A gene expression in THP1 cells treated with Aspergillus fumigatus hyphae after 6 hrs by cDNA array hybridization", "assay_type": "functional, Homo sapiens", "outline": "as §1"}, "THP-1 [29]": {"test_system": "THP-1", "assay": "Increase in IL12 production in THP1 cells stimulated with Aspergillus fumigatus hyphae at 0.1 ug/ml after 6 hrs", "assay_type": "functional, cell-based", "settings": "Homo sapiens", "outline": "as §3"}}, "note": "The source made the active and inactive calls. The calls are words filed in the database; no cut-off is given here."}
{"compound": "C[C@@H](c1ncncc1F)[C@](O)(Cn1cncn1)c1ccc(F)cc1F", "note": "[VORICONAZOLE]", "values": [{"measurement": "Fold change", "setting": "THP-1 [1]", "value": 5.9}, {"measurement": "Fold change", "setting": "THP-1 [2]", "value": -7.7}, {"measurement": "Fold change", "setting": "THP-1 [3]", "value": 6.4}, {"measurement": "Fold change", "setting": "THP-1 [4]", "value": 5.2}, {"measurement": "Fold change", "setting": "THP-1 [5]", "value": 3.5}, {"measurement": "Fold change", "setting": "THP-1 [6]", "value": 10.1}, {"measurement": "Fold change", "setting": "THP-1 [7]", "value": 19.3}, {"measurement": "Fold change", "setting": "THP-1 [8]", "value": 3.1}, {"measurement": "Activity", "setting": "Aspergillus fumigatus [9]", "value": 42.11, "unit": "%"}, {"measurement": "Fold change", "setting": "THP-1 [10]", "value": -2.4}, {"measurement": "Fold change", "setting": "THP-1 [11]", "value": 17.7}, {"measurement": "Fold change", "setting": "THP-1 [12]", "value": 6.3}, {"measurement": "Activity", "setting": "THP-1 [13]", "value": "Active"}, {"measurement": "Fold change", "setting": "THP-1 [14]", "value": 2.6}, {"measurement": "Fold change", "setting": "THP-1 [15]", "value": 3.3}, {"measurement": "Fold change", "setting": "THP-1 [16]", "value": -2.6}, {"measurement": "Fold change", "setting": "CCL16 (Homo sapiens)", "value": 0.04}, {"measurement": "Activity", "setting": "Aspergillus fumigatus [17]", "value": 26.77, "unit": "%"}, {"measurement": "Activity", "setting": "THP-1 [18]", "value": "Active"}, {"measurement": "Fold change", "setting": "THP-1 [19]", "value": -3}, {"measurement": "Fold change", "setting": "THP-1 [20]", "value": 7}, {"measurement": "Fold change", "setting": "THP-1 [21]", "value": 4}, {"measurement": "Activity", "setting": "THP-1 [22]", "value": "Active"}, {"measurement": "Activity", "setting": "THP-1 [23]", "value": "Active"}, {"measurement": "Fold change", "setting": "THP-1 [24]", "value": -6}, {"measurement": "Fold change", "setting": "THP-1 [25]", "value": -2.5}, {"measurement": "Fold change", "setting": "THP-1 [26]", "value": 2.5}, {"measurement": "Fold change", "setting": "THP-1 [27]", "value": 11.3}, {"measurement": "Fold change", "setting": "THP-1 [28]", "value": -3.3}, {"measurement": "Activity", "setting": "THP-1 [29]", "value": "Active"}]}
